ChEMBL document CHEMBL3272032, “Antifolate studies. Activities of 40 potential antimalarial compounds against sensitive and chlorguanide triazine resistant strains of folate-requiring bacteria and Escherichia coli” (J Med Chem, 1977)
Calls of active or inactive are those of the source. No cut-off for these calls is given here.

Tests used:
Enterococcus faecium [1] = experiment: Antibacterial activity against chlorguanide triazine-resistant Streptococcus faecium ATCC 8043 assessed as reduction in growth in presence of 0.002 ug/ml folic acid; format: functional, organism-based
Procedure, shortened: (§1)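 Folate-requiring strains grown in medium with folic acid, 0.002 µg/ml for S. faecium and 0.001 µg/ml for L. casei; P. cerevisiae given folinic acid, 0.001 µg/ml. Resistant substrains came from serial transfer in rising chlorguanide triazine, and the most resistant were used. Compounds tested up to 1000 µg/ml, or 100 µg/ml when supply was limited. Growth read as Klett turbidity; IC50 is the µM concentration giving 50% growth inhibition.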

Lacticaseibacillus casei [2] = experiment: Antibacterial activity against sensitive Lactobacillus casei ATCC 7469 assessed as reduction in growth in presence of 0.001 ug/ml folic acid; format: functional, organism-based
Procedure, shortened: (§2)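 Folate-requiring strains in the medium of the earlier assay method. Folic acid was 0.002 μg/ml for S. faecium and 0.001 μg/ml for L. casei. Turbidity read on a Klett-Summerson colorimeter. IC50 is the micromolar concentration reducing growth to 50% of control. Top concentration was 1000 μg/ml, or 100 μg/ml if supply was limited.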

Lacticaseibacillus casei [3] = experiment: Antibacterial activity against chlorguanide triazine-resistant Lactobacillus casei ATCC 7469 assessed as reduction in growth in presence of 0.001 ug/ml folic acid; format: functional, organism-based; procedure, shortened: as §1
Pediococcus [4] = experiment: Antibacterial activity against sensitive Pediococcus cerevisiae ATCC 808 assessed as reduction in growth in presence of 0.001 ug/ml folinic acid; format: functional
Procedure, shortened: (§3)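 P. cerevisiae grown with folinic acid at 0.001 μg/ml in the earlier-described medium. Turbidity read on a Klett-Summerson colorimeter. IC50 is the micromolar concentration reducing growth to 50% of control. Top concentration was 1000 μg/ml, or 100 μg/ml when supply was limited.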

Pediococcus [5] = experiment: Antibacterial activity against chlorguanide triazine-resistant Pediococcus cerevisiae ATCC 808 assessed as reduction in growth in presence of 0.001 ug/ml folinic acid; format: functional; procedure, shortened: as §1
Escherichia coli [6] = experiment: Antibacterial activity against sensitive Escherichia coli ATCC 10536 assessed as reduction in growth in presence of p-aminobenzoic acid; format: functional, organism-based
Procedure, shortened: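 Reversal test. Drug inhibition was challenged with PABA in Sahyun et al. medium plus 0.6% acid-hydrolyzed casein. Growth read as turbidity on a Klett-Summerson colorimeter. Scored as reversal or nonreversal of the drug inhibition.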

Plasmodium berghei [7] = experiment: Antimalarial activity against Plasmodium berghei infected in sc dosed mouse assessed as active dose required to increase of 100% in mean survival time; format: functional; details: read-out: MED
Procedure, shortened: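 Mice received a standard blood-induced P. berghei inoculum and were then treated with one subcutaneous dose of compound suspended in peanut oil. The minimum active dose is the lowest dose that raised mean survival time by 100%.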

Plasmodium berghei [8] = experiment: Antimalarial activity against Plasmodium berghei infected in sc dosed mouse assessed as dose required to survivors for period of 60 days; format: functional
Procedure, shortened: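 Mice infected with a blood-induced P. berghei inoculum were given one subcutaneous dose in peanut oil. Survivors at 60 days counted as cured. The minimum curative dose is the lowest dose that cured any mouse.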

Enterococcus faecium [9] = experiment: Antibacterial activity against sensitive Streptococcus faecium ATCC 8043 assessed as reduction in growth; format: functional, organism-based; procedure, shortened: as §1
Enterococcus faecium [10] = experiment: Antibacterial activity against chlorguanide triazine-resistant Streptococcus faecium ATCC 8043 assessed as reduction in growth; format: functional, organism-based; procedure, shortened: as §1
Enterococcus faecium [11] = experiment: Fold increase in resistance, ratio of IC50 for chlorguanide triazine-resistant Streptococcus faecium ATCC 8043 to IC50 for sensitive Streptococcus faecium ATCC 8043; format: functional
Procedure, shortened: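 Resistant S. faecium substrain raised by serial transfer in increasing chlorguanide triazine. IC50 (µM, 50% growth inhibition by turbidity) was found for resistant and parent strains in folic acid (0.002 µg/ml) medium. Fold increase taken as IC50 resistant / IC50 sensitive.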

Lacticaseibacillus casei [12] = experiment: Antibacterial activity against sensitive Lactobacillus casei ATCC 7469 assessed as reduction; format: functional, organism-based; procedure, shortened: as §1
Lacticaseibacillus casei [13] = experiment: Antibacterial activity against chlorguanide triazine-resistant Lactobacillus casei ATCC 7469 assessed as reduction in growth; format: functional, organism-based; procedure, shortened: as §1
Lacticaseibacillus casei [14] = experiment: Fold increase in resistance, ratio of IC50 for chlorguanide triazine-resistant Lactobacillus casei ATCC 7469 to IC50 for sensitive Lactobacillus casei ATCC 7469; format: functional
Procedure, shortened: (§4)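 Resistant substrains were made by serial transfer in rising concentrations of cycloguanil, and the most resistant isolate of each organism was used. Both strains were assayed turbidimetrically under identical conditions. FIR = IC50 of the resistant strain divided by IC50 of the sensitive parent.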

[15] = Antibacterial activity against sensitive Pediococcus cerevisiae ATCC 808 assessed as reduction; format: functional; procedure, shortened: as §3
[16] = Antibacterial activity against chlorguanide triazine-resistant Pediococcus cerevisiae ATCC 808 assessed as reduction in growth; format: functional; procedure, shortened: as §1
Pediococcus [17] = experiment: Fold increase in resistance, ratio of IC50 for chlorguanide triazine-resistant Pediococcus cerevisiae ATCC 808 to IC50 for sensitive Pediococcus cerevisiae ATCC 808; format: functional; procedure, shortened: as §4
Escherichia coli [18] = experiment: Antibacterial activity against sensitive Escherichia coli ATCC 10536 assessed as reduction in growth; format: functional, organism-based
Procedure, shortened: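 Growth inhibition in Sahyun et al. medium plus 0.6% acid-hydrolyzed casein. Growth read as turbidity on a Klett-Summerson photoelectric colorimeter. IC50 is the micromolar concentration giving 50% growth inhibition. Top concentration was 1000 μg/ml, or 100 μg/ml when compound was limited.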

Enterococcus faecium [19] = experiment: Antibacterial activity against sensitive Streptococcus faecium ATCC 8043 assessed as reduction in growth in presence of 0.002 ug/ml folic acid; format: functional, organism-based; procedure, shortened: as §2

| SMILES | inhibition (Enterococcus faecium [1]) | inhibition (Lacticaseibacillus casei [2]) | inhibition (Lacticaseibacillus casei [3]) | inhibition (Pediococcus [4]) | inhibition (Pediococcus [5]) | inhibition (Escherichia coli [6]) | minimal effective dose (Plasmodium berghei [7]) [mg/kg] | MCD (Plasmodium berghei [8]) [mg/kg] | IC50 (Enterococcus faecium [9]) [µM] | IC50 (Enterococcus faecium [10]) [µM] | Ratio IC50 (Enterococcus faecium [11]) | IC50 (Lacticaseibacillus casei [12]) [µM] | IC50 (Lacticaseibacillus casei [13]) [nM] | Ratio IC50 (Lacticaseibacillus casei [14]) | IC50 [15] [µM] | IC50 [16] [µM] | Ratio IC50 (Pediococcus [17]) | IC50 (Escherichia coli [18]) [µM] | inhibition (Enterococcus faecium [19]) |
| --- | --- | --- | --- | --- | --- | --- | --- | --- | --- | --- | --- | --- | --- | --- | --- | --- | --- | --- | --- |
| Nc1nc(N)c2cc(S(=O)(=O)c3ccc4ccccc4c3)ccc2n1 | inactive | inactive | inactive | inactive | inactive | Active | 0.63 | 1.25 | 0.002 | 0.08 | 40 | 0.04 | 9 | 0.23 | 0.002 | 0.05 | 25 | < 0.2 | inactive |
| CN(Cc1cnc2nc(N)nc(N)c2n1)c1ccc(C(=O)N[C@@H](CCC(=O)O)C(=O)O)cc1 [METHOTREXATE] | Active | Active | Active | inactive | inactive | Active | > 640 | >640 | 0.002 | 0.01 | 5 | 6e-05 | 0.01 | 0.17 | 0.4 | 1.5 | 4 | 143 | Active |
| CCc1nc(N)nc(N)c1-c1ccc(Cl)cc1 [PYRIMETHAMINE] | inactive | inactive | inactive | inactive | inactive | Active | 10 | 40 | 0.008 | 10.5 | 1300 | 5.1 | 240 | 0.05 | 4 | 12 | 3 | 76 | inactive |
| COc1cc(Cc2cnc(N)nc2N)cc(OC)c1OC [TRIMETHOPRIM] | inactive | inactive | inactive | inactive | inactive | Active | > 640 | >640 | 0.08 | 1.2 | 15 | 0.19 | 17 | 0.09 | 11.7 | 67.5 | 6 | 0.4 | inactive |
| ClC(Cl)(Cl)c1ccc(C(Cl)(Cl)Cl)cc1 | Active | Active | Active | Active | Active | Active | 640 | 640 | 2000 | 1900 | 1 | 1000 | 990000 | 1 | 959 | 2000 | 2 | 262 | Active |
| CCN1CCCC(Nc2cc(C)nc(NC(=N)Nc3ccc(Cl)c(Cl)c3)n2)C1 (centres undefined) | Active | Active | Active | Active | Active | Active | 20 | 40 | 227 | 121 | 0.53 | 65.1 | 55700 | 0.85 | 32 | 39 | 1 | 85 | Active |
